DNA FID counter: compounds displacing fluorescent DNA intercalator, primary screen, artefact control for HCV NS3 helicase inhibitor project, biochemical, FID fluorescence; inhibition, % at 7.9 µM; 0.17% of 290,000 active; DNA fluorescent intercalator displacement; AID 1845, 2009; in the data active means inhibition above about 37%;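 further: 0% = vehicle and 100% = reference compound; higher means more ethidium bromide displaced from hairpin DNA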
GPR7 antag: GPR7 receptor antagonists, primary screen, cell-based, fluorescence, single concentration. 1.1% of 290,000 active. inhibition, % at 4.4 µM. GPR7-expressing cells, fluorescence antagonist assay; in the data active means inhibition above about 16%, passing the limit was not always enough;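 further: cells stimulated with the agonist NPW; 0% = agonist with vehicle and 100% = vehicle without agonist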
Target sequence (P48145 whole entry, looked up): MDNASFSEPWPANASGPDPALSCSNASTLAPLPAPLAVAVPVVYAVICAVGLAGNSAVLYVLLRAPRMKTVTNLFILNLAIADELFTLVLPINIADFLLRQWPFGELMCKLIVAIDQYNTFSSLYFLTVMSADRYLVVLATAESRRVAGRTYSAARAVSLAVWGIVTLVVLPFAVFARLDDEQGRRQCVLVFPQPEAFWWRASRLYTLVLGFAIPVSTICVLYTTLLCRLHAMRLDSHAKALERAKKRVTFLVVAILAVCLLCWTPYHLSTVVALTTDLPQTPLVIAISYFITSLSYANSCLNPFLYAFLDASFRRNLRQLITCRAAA
DAGLB inhibitor: DAGLB lipase inhibitors, primary screen, biochemical, fluorescence, HTS | 0.059% of 340,000 active | inhibition, % at 5.17 µM | Diacylglycerol lipase-beta (Homo sapiens), Q8NCG7 | HEK293T DAGLB membrane lysate, EnzChek fluorogenic substrate | AID 504411, 2011; in the data active means inhibition above about 34%;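 further: 0% = enzyme with vehicle and 100% = wells lacking enzyme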
GRK2 inh: compounds blocking aptamer binding on GRK2 – biochemical, human GRK2, bead flow cytometry, HTS, primary screen; FAM-aptamer displacement from GRK2; inhibition of aptamer binding, % at 10 µM; AID 488847, 2010; 0.59% of 330,000 active; Beta-adrenergic receptor kinase 1 (Homo sapiens), P25098;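 active means inhibition of aptamer binding above 40%, roughly 3 SD of noise, on plates passing a quality check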;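 further: median bead fluorescence of bound FAM aptamer so fluorescent compounds give negative values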
HCV core dimer: inhibitors of HCV core protein dimerization, primary screen, biochemical, TR-FRET, high-throughput. inhibition, % at 5 µM. TR-FRET GST/Flag-core106 dimerization, 1536-well. 0.33% of 300,000 active. AID 1899, 2009;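 active means inhibition above the mean of all tested compounds plus 3 SD, set per screening campaign, cut at about 45% in these data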
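Material: Tagged HCV core106 pair (GST and Flag) | Amount: GST-core106 13.5 nM, Flag-core106 17 nM | Medium: KF-containing HEPES buffer, pH 7.45, DTT, CHAPS, BSA | Reagent: Eu donor and XL665 acceptor anti-tag antibodies | Schedule: 4 h at 22.5 °C | Technique: Time-resolved FRET, ex 340 nm, em 617 and 671 nm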
HCV NS3 hel inh: inhibitors of HCV NS3 helicase, primary screen, biochemical, Cy5 molecular beacon fluorescence; Hepatitis C virus NS3 helicase; NS3 helicase DNA unwinding; inhibition, % at 10.9 µM; 0.56% of 290,000 active;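 active means inhibition above the mean of all tested compounds plus 3 SD, set per campaign, cut at about 35% in these data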;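 further: 0% = DMSO wells and 100% = thioflavine S control wells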
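assay system = NS3 helicase fragment of HCV | buffer or medium = MOPS pH 6.5, MgCl2, DTT, Tween20, BSA | timing = 60 min unwinding reaction at 25 °C after ATP addition | signal = Cy5 beacon fluorescence read at start and 1 h | read-out basis = % inhibition of unwinding | control set = low DMSO, high thioflavine S at 110 µM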
GPR7 antag conf: GPR7 receptor antagonists, confirmation, cell-based, fluorescence, single concentration | shares compounds with GPR7 antag | GPR7-expressing cells, calcium fluorescence antagonist mode | inhibition, % at 4.4 µM | 52% of 2,400 active | AID 1952, 2009; in the data active means inhibition above about 24%;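 further: stimulated with the GPR7 agonist NPW; 0% = agonist plus vehicle and 100% = vehicle alone without agonist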
MCHR1 antagonist: MCHR1 antagonists in cells, counter-screen for GPR7 antagonist project, cell-based, fluorescence, human; AID 2148, 2009; MCHR1-expressing cells, fluorescence antagonist assay; 62% of 2,400 active; inhibition, % at 4.4 µM; shares compounds with GPR7 antag; in the data active means inhibition above about 22%;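 further: 0% = vehicle with agonist and 100% = vehicle without agonist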
Active calls of the source: *; nt = no result shown; ! = a repeat was not active. Most compounds without a hit are left out; they make up all but 2.2% or so of the library.

SMILES	DNA FID counter	GPR7 antag	DAGLB inhibitor	GRK2 inh	HCV core dimer	HCV NS3 hel inh	GPR7 antag conf	MCHR1 antagonist
Cc1cc(C)c(NC(=O)CN(C)C(=O)CCN2C(=O)C3CCCCC3C2=O)c(C)c1 (centres undefined)	nt	nt	-1	nt	nt	nt	nt	nt
CN(C(=O)CSc1nnc(C(F)(F)F)n1C)c1c(N)n(Cc2ccccc2)c(=O)[nH]c1=O	nt	nt	-5	nt	nt	nt	nt	nt
O=C(Nc1ccccc1)Nc1ccc(Br)c(Cl)c1	6	29*	-4	0	6	5	50*	57*
O=C(Nc1ccccc1Cl)c1cnccn1	-9	-7	1	1	-4	7	nt	nt
CCCCNc1cc(C)nc(NCc2ccccc2)n1	19	43*	0	0	-6	-71	53*	80*
COc1ccc(C(=O)OCC(=O)Nc2nnc(-c3ccccc3)o2)cc1	-36	32*	2	0	13	21	-3	-12
COc1ccc(C2CC2/C(=N/O)c2ccccn2)cc1 (centres undefined)	-9	28*	0	2	0	5	26*	18
CCCCn1c(=N)n(CC(O)COc2cccc(C)c2)c2ccccc21 (centres undefined)	32	33*	1	0	-2	-73	37*	46*
CC(=O)c1cccc(N=Cc2c(O)ccc3ccccc23)c1	-2	-5	1	0	11	3	nt	nt
CCN(CC(=O)Nc1ccc(NC(C)=O)cc1)C(=O)CN1C(=O)NC(C)(c2ccc3ccccc3c2)C1=O (centres undefined)	nt	nt	1	nt	nt	nt	nt	nt
Cc1ccc(C(=O)OC(C)C(=O)NC2CCCCC2C)cc1S(=O)(=O)N1CCCCC1 (centres undefined)	-35	-3	0	0	10	-1	nt	nt
COc1ccccc1N(CCC#N)C(=O)CSc1ccc2c(c1)OCCO2	-30	36*	1	1	-4	-10	2	8
CCc1cc2cc3c(cc2nc1SCC(=O)Nc1nccs1)OCO3	0	-5	-1	1	-6	-5	nt	nt
Cc1ccc(S(=O)(=O)NCc2ccc(C(=O)NCc3cccnc3)cc2)cc1	-24	23*	nt	0	-2	-3	-4	0
O=C(Nc1ccccc1)Nc1ccccc1Br	4	-1	-5	2	-1	7	nt	nt
O=C(NCCc1cccs1)C1CC(c2ccccc2F)=NO1 (centres undefined)	nt	nt	-3	2	-2	nt	nt	nt
Cc1ccccc1OCc1n(CC(=O)OC2CC(C)CCC2C(C)C)c2ccccc2[n+]1C (centres undefined)	38*!	42*	10	0	-9	-40	61*	92*
Cc1cc(C)c(C#N)c(N2CCCC(C(N)=O)C2)n1 (centres undefined)	1	-1	-2	0	-1	0	nt	nt
C/C(=N\NC(=O)c1nnn(-c2nonc2N)c1CSc1ccc(C)cc1)c1cccnc1	nt	nt	-2	nt	nt	nt	nt	nt
Cc1ccc(NS(=O)(=O)N2CCCCC2)cc1	nt	nt	1	nt	nt	nt	nt	nt
COc1ccc(OC)c(C(=O)NC(CC(N)=O)c2ccc(N3CCN(c4ccc(F)cc4)CC3)c([N+](=O)[O-])c2)c1 (centres undefined)	-18	-1	3	2	16	-21	nt	nt
CCOc1ccc(-c2cc(N)n(S(=O)(=O)c3ccc(OC)c(OC)c3)n2)cc1	-10	1	0	1	1	-8	nt	nt

Source: PubChem (several laboratories)
